The subject of data set [1] is HepG2. The data set can be described thus: Cytotoxicity against human HepG2 cells by MTT assay. It counts as functional, cell-based.
In data set [2] the test system is MCF7. Nature of the data set: Cytotoxicity against human MCF7 cells by MTT assay. Type of data set: functional, cell-based.
For data set [3], the system named is MDA-MB-231. Nature of the data set: Cytotoxicity against human MDA-MB-231 cells by MTT assay. It counts as functional, cell-based.
Data set [4] can be described thus: Cytotoxicity against human Hep3B cells by MTT assay. Type of data set: functional, cell-based, Hep 3B2.
Data set [5] deals with A549. Nature of the data set: Cytotoxicity against human A549 cells by MTT assay. It counts as functional, cell-based.
In data set [6] the test system is Ca9-22. Nature of the data set: Cytotoxicity against human Ca9-22 cells by MTT assay. It counts as functional, cell-based.
Data set [7] can be described thus: Cytotoxicity against human neutrophils assessed as increase in LDH level relative to control. It counts as cell-based. The note with it: neutrophil. The gist of the method:
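Lysed-cell reference made with 0.1% Triton X-100, 30 min at 37 °C. LDH in the cell-free medium was measured with a commercial kit. Result given as a percentage of total LDH release.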

A short description of data set [8]: Antiinflammatory activity in human neutrophils assessed as inhibition of FMLP/CB-induced superoxide anion generation incubated for 5 mins prior to FMLP/CB-challenge measured after 10 mins by spectrophotometry. It counts as functional, cell-based. The settings on record: Neutrophil. The procedure, abridged: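 Neutrophils isolated by dextran sedimentation and Ficoll centrifugation. Cells were given 0.5 mg/mL ferricytochrome c and 1 mM Ca2+ and equilibrated at 37 °C for 2 min. They were then exposed to drug for 5 min and to cytochalasin B (1 μg/mL) for 3 min, then activated with fMLP (100 nM) for 10 min. Read-out was SOD-inhibitable ferricytochrome c reduction at 550 nm, monitored continuously. Mean ± SEM, n = 3.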

The nature of data set [9]: Antiinflammatory activity in human neutrophils assessed as inhibition of FMLP/CB-induced elastase release at 10 ug/mL incubated for 5 mins prior to FMLP/CB-challenge by spectrophotometry. It counts as functional. The settings on record: Neutrophil. The gist of the method: (§1)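 Neutrophils isolated from human blood by dextran sedimentation and Ficoll centrifugation, used at 6 × 10^5/mL with MeO-Suc-Ala-Ala-Pro-Val-p-nitroanilide (100 μM). Equilibrated 2 min at 37 °C, compound added for 5 min, then activated with fMLP (100 nM)/CB (0.5 μg/mL). Absorbance at 405 nm monitored continuously. Initial elastase release rate expressed as % of the fMLP/CB-activated DMSO control. PMSF positive control; mean ± SEM, n = 3.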

Data set [10] relates to Neutrophil. Nature of the data set: Ratio of PMSF IC50 to compound IC50 for antiinflammatory activity assessed as inhibition of elastase release in human neutrophils. Type of data set: functional.
The nature of data set [11]: Antiinflammatory activity in human neutrophils assessed as inhibition of FMLP/CB-induced elastase release incubated for 5 mins prior to FMLP/CB-challenge by spectrophotometry. The settings on record: Neutrophil. Type of data set: functional, cell-based. The procedure, abridged: as §1
Data set [12] in a line: Antiinflammatory activity in human neutrophils assessed as inhibition of FMLP/CB-induced superoxide anion generation at 10 ug/mL incubated for 5 mins prior to FMLP/CB-challenge measured after 10 mins by spectrophotometry. Type of data set: functional. The note with it: Neutrophil. The procedure, abridged:
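Human neutrophils isolated by dextran sedimentation and Ficoll centrifugation, supplemented with ferricytochrome c (0.5 mg/mL) and Ca2+ (1 mM). Equilibrated 2 min at 37 °C, compound added for 5 min, then cytochalasin B (1 μg/mL) for 3 min, then fMLP (100 nM) for 10 min. SOD-inhibitable ferricytochrome c reduction followed at 550 nm with stirring. Expressed as % of fMLP/CB-activated response. DPI positive control; mean ± SEM, n = 3.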

In brackets after ≈: the same amount, converted by molar mass.

`C[C@H]1CC[C@]2(OC1)O[C@H]1C[C@H]3[C@@H]4CC=C5C[C@@H](O[C@@H]6O[C@H](CO)[C@@H](O)[C@H](O)[C@H]6O[C@@H]6O[C@@H](C)[C@H](O)[C@@H](O)[C@H]6O)CC[C@]5(C)[C@H]4CC[C@]3(C)[C@H]1[C@H]2C`: the IC50 stood at 2.22 µg/mL (≈ 3.07 µM) in data set [1]; 4.78 µg/mL (≈ 6.61 µM) in [2]; 6.12 µg/mL (≈ 8.47 µM) in data set [3]; 2.95 µg/mL (≈ 4.08 µM) in [4]; 3.09 µg/mL (≈ 4.27 µM) in data set [5]; 2.95 µg/mL (≈ 4.08 µM) in data set [6].
Turning to `C[C@H]1CC[C@@]2(OC1)O[C@H]1C[C@H]3[C@@H]4CC[C@H]5C[C@@H](O[C@@H]6O[C@H](CO)[C@@H](O[C@@H]7O[C@@H](C)[C@H](O)[C@@H](O)[C@H]7O)[C@H](O)[C@H]6O[C@@H]6O[C@@H](C)[C@H](O)[C@@H](O)[C@H]6O)CC[C@]5(C)[C@H]4CC[C@]3(C)[C@H]1[C@@H]2C`, the Activity entry in data set [7] was “Toxic”. Further, the IC50 in data set [1] was 5.33 µg/mL (≈ 6.12 µM); in data set [8], 2.84 µg/mL (≈ 3.26 µM); in data set [2], 11.6 µg/mL (≈ 13.3 µM); in data set [3], 8.04 µg/mL (≈ 9.23 µM); in [4], 3.32 µg/mL (≈ 3.81 µM); in data set [5], 7.27 µg/mL (≈ 8.35 µM). For the same compound, the IC50 in [6] was 6.76 µg/mL (≈ 7.76 µM). In data set [9], the inhibition at 10 µg/mL was 38.9%.
Regarding `C[C@H]1CC[C@@]2(OC1)O[C@H]1C[C@H]3[C@@H]4CC=C5C[C@@H](O[C@@H]6O[C@H](CO)[C@@H](O)[C@H](O)[C@H]6O[C@@H]6O[C@@H](C)[C@H](O)[C@@H](O)[C@H]6O)CC[C@]5(C)[C@H]4CC[C@]3(C)[C@H]1[C@@H]2C`, the 50% inhibitory concentration (IC50) stood at 6.48 µg/mL (≈ 8.96 µM) in data set [1]; 5.84 µg/mL (≈ 8.08 µM) in data set [2]; 7.25 µg/mL (≈ 10 µM) in data set [3]; 6.98 µg/mL (≈ 9.66 µM) in data set [4]; 4.26 µg/mL (≈ 5.89 µM) in [5]; 4.51 µg/mL (≈ 6.24 µM) in [6].
As for `C[C@H]1CC[C@@]2(OC1)O[C@H]1C[C@H]3[C@@H]4CC=C5C[C@@H](O[C@@H]6O[C@H](CO)[C@@H](O[C@@H]7O[C@@H](C)[C@H](O)[C@@H](O)[C@H]7O)[C@H](O)[C@H]6O[C@@H]6O[C@@H](C)[C@H](O)[C@@H](O)[C@H]6O)CC[C@]5(C)[C@H]4CC[C@]3(C)[C@H]1[C@@H]2C`, the Activity entry in [7] is “Toxic”. Further, the IC50 in [1] was 6.44 µg/mL (≈ 7.41 µM); in [8], 1.62 µg/mL (≈ 1.86 µM); in [2], 8.84 µg/mL (≈ 10.2 µM); in [3], 5.84 µg/mL (≈ 6.72 µM); in [4], 2.87 µg/mL (≈ 3.3 µM); in data set [5] it was 4.09 µg/mL (≈ 4.71 µM). Also, the IC50 in data set [6] was determined as 3.77 µg/mL (≈ 4.34 µM); in data set [11], 4.04 µg/mL (≈ 4.65 µM). Also, the “Ratio IC50” value in [10] is recorded as 5.
With `CC[C@H](CC[C@@H](C)[C@H]1CC[C@H]2[C@@H]3C(O)C=C4C[C@@H](O[C@@H]5O[C@H](CO)[C@@H](O)[C@H](O)[C@H]5O)CC[C@]4(C)[C@H]3CC[C@]12C)C(C)C` (some centres not stated), the IC50 in data set [1], in data set [2], in data set [3], in data set [4], in [5] and in [6] was more than 20 µg/mL throughout.
With `C[C@@H]1CC[C@]2(OC1)O[C@H]1C[C@H]3[C@@H]4CC=C5C[C@@H](O[C@@H]6O[C@H](CO)[C@@H](O[C@@H]7O[C@@H](C)[C@H](O)[C@@H](O)[C@H]7O)[C@H](O)[C@H]6O)CC[C@]5(C)[C@H]4CC[C@]3(C)[C@H]1[C@H]2C` [BORASSOSIDE D], the IC50 in [1], in [2], in data set [3], in data set [4], in [5] and in data set [6] was more than 20 µg/mL throughout.
On to `C[C@H]1CC[C@]2(OC1)O[C@H]1C[C@H]3[C@@H]4CC=C5C[C@@H](O[C@@H]6O[C@H](CO)[C@@H](O[C@@H]7O[C@@H](C)[C@H](O)[C@@H](O)[C@H]7O)[C@H](O)[C@H]6O[C@@H]6O[C@@H](C)[C@H](O)[C@@H](O)[C@H]6O)CC[C@]5(C)[C@H]4CC[C@]3(C)[C@H]1[C@H]2C` [BORASSOSIDE E], for which the Activity result in [7] is given as “Toxic”. For the same compound, the IC50 was 1.83 µg/mL (≈ 2.11 µM) in [1]; 0.62 µg/mL (≈ 0.713 µM) in data set [8]; 2.61 µg/mL (≈ 3 µM) in [2]; 2.75 µg/mL (≈ 3.16 µM) in data set [3]; 2.03 µg/mL (≈ 2.34 µM) in data set [4]; 2.34 µg/mL (≈ 2.69 µM) in data set [5]. Besides, the IC50 was found to be 2.33 µg/mL (≈ 2.68 µM) in [6] and 111 µg/mL (≈ 128 µM) in data set [11].
Take `c1ccc2c(c1)[I+]c1ccccc1-2` [DIPHENYLENEIODONIUM]: the IC50 in data set [8] was determined as 0.22 µg/mL.
For `COc1cccc2c1C(=O)c1c(O)c3c(c(O)c1C2=O)C[C@@](O)(C(=O)CO)C[C@@H]3O[C@H]1C[C@H](N)[C@H](O)[C@H](C)O1` [DOXORUBICIN], the IC50 came to 0.8 µg/mL (≈ 1.47 µM) in data set [2]; 1.39 µg/mL (≈ 2.56 µM) in [3]; 1.31 µg/mL (≈ 2.41 µM) in [4]; 1.4 µg/mL (≈ 2.58 µM) in [5]; 0.31 µg/mL (≈ 0.57 µM) in data set [6].
Take `O=C(/C=C/c1ccc(O)cc1)NCCc1ccc(O)cc1` [N-P-COUMAROYL TYRAMINE]: the Activity entry in [7] is on record as “Non-toxic”. Moreover, the IC50 was 9.57 µg/mL (≈ 33.8 µM) in data set [1]; more than 20 µg/mL in [2]; more than 20 µg/mL in data set [3]; 11.2 µg/mL (≈ 39.6 µM) in [4]; 15.2 µg/mL (≈ 53.7 µM) in [5]; 12.3 µg/mL (≈ 43.3 µM) in [6]. For the same compound, the inhibition at 10 µg/mL was 23.2% in [12] and -0.17% in data set [9].
Regarding `O=S(=O)(F)Cc1ccccc1` [PHENYLMETHYLSULFONYLFLUORIDE], the IC50 in [11] is 22.8 µg/mL (≈ 131 µM).
Turning to `CC[C@H](CC[C@@H](C)[C@H]1CC[C@H]2[C@@H]3CC=C4C[C@@H](O[C@@H]5O[C@H](CO)[C@@H](O)[C@H](O)[C@H]5O)CC[C@]4(C)[C@H]3CC[C@]12C)C(C)C` [SITOGLUSIDE], the IC50 in data set [1], in [2], in [3], in data set [4], in data set [5] and in data set [6] was more than 20 µg/mL throughout. Further, the inhibition at 10 µg/mL in [12] worked out at 24.9%; in data set [9] it was 1.58%.
For `C/C(=C\CO)CC[C@@H]1[C@@]2(C)CC[C@H](O[C@@H]3O[C@H](CO)[C@@H](O)[C@H](O)[C@H]3O)C(C)(C)[C@@H]2CC[C@]1(C)O` [TRICALYSIOSIDE U], the IC50 in [1], in data set [2], in [3], in data set [4], in [5] and in data set [6] was more than 20 µg/mL each time.

The values above are taken from ChEMBL document CHEMBL2034907, “Indiosides G-K: steroidal glycosides with cytotoxic and anti-inflammatory activities from Solanum violaceum” (J Nat Prod, 2012).
